Reference: ChEMBL document CHEMBL3872211, “4, 5-Dihydrooxazole-pyrazoline hybrids: Synthesis and their evaluation as potential antimalarial agents” (Eur J Med Chem, 2016)
Converted amounts (≈) assume the structure as drawn. The source made the active and inactive calls. The rule behind the calls is not given here.

Columns and labels:
Plasmodium falciparum [1] = assay: Antimalarial activity against chloroquine-resistant Plasmodium falciparum RKL9 infected in human red blood cells assessed as inhibition of schizont stage parasite growth measured after 24 hrs by giemsa staining based assay; assay type: functional, cell-based; conditions: RKL9, 24 h
In short: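 P. falciparum RKL9 parasitized RBCs at 2-3% parasitemia, 8% hematocrit in RPMI 1640 with human AB+ serum. Exposed to serial dilutions of test samples, 24 h at 37 °C under 90% N2/5% CO2/5% O2. Giemsa-stained smears; schizonts (≥3 merozoites) counted; IC50 by non-linear regression of dose-response curves.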

Plasmodium falciparum [2] = assay: Antimalarial activity against chloroquine-sensitive Plasmodium falciparum 3D7 infected in human red blood cells assessed as inhibition of schizont stage parasite growth measured after 24 hrs by giemsa staining based assay; assay type: functional, cell-based; conditions: 3D7, 24 h
In short: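 Parasitized RBCs (2-3% parasitemia, 8% hematocrit) in RPMI 1640 with human AB+ serum were exposed to serial dilutions of test samples from 1 mg/ml stock. Incubation was 24 h at 37 °C under 90% N2/5% CO2/5% O2. Giemsa-stained smears were scored for schizonts (≥3 merozoites). IC50 was taken from dose-response curves by non-linear regression.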

[3] = Resistance index, ratio of IC50 for chloroquine-resistant Plasmodium falciparum RKL9 infected in human RBC to IC50 for chloroquine-sensitive Plasmodium falciparum 3D7 infected in human red blood cells; assay type: functional
In short: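 Ratio of IC50 vs RKL9 to IC50 vs 3D7. Both from 24 h, 37 °C culture in RBCs (2-3% parasitemia, 8% hematocrit, RPMI 1640 plus human AB+ serum, 90% N2/5% CO2/5% O2), Giemsa smear schizont counts, non-linear regression.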

[4] = Selectivity index, ratio of IC50 for cytotoxicity against African green monkey vero cells to IC50 for antimalarial activity against chloroquine-resistant Plasmodium falciparum RKL9 infected in human red blood cells; assay type: toxicity, cell-based; conditions: read-out: Ratio IC50
In short: (§1)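 SI = CC50/IC50. CC50 from Vero cells exposed 72 h to compound dilutions, MTT read-out (modified Mosmann method). Antimalarial IC50 from 24 h, 37 °C P. falciparum (3D7 or RKL9) RBC culture, Giemsa schizont counts, non-linear regression.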

[5] = Selectivity index, ratio of IC50 for cytotoxicity against African green monkey vero cells to IC50 for antimalarial activity against chloroquine-sensitive Plasmodium falciparum 3D7 infected in human red blood cells; assay type: toxicity, cell-based; conditions: read-out: Ratio IC50; in short: as §1
Heme [6] = assay: Binding affinity to monomeric heme (unknown origin) assessed as association constant at pH 5.6 by UV-titration method
In short: (§2)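 Hemin stock was 1.2 mM in DMSO. It was diluted into aqueous DMSO (40%) buffered with HEPES pH 7.4 (0.02 M), or with MES for the pH 5.6 run. The titrant (2 mM stock in DMSO) was added stepwise at 0-100 µM final, and the Soret band was read at 402 nm. Association constant (log K) was derived by titration.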

Heme [7] = assay: Binding affinity to monomeric heme (unknown origin) assessed as association constant at pH 7.4 by UV-titration method; in short: as §2
mu-oxodimeric heme [8] = assay: Binding affinity to mu-oxodimeric heme (unknown origin) assessed as 1:1 stoichiometry for mu-oxodimeric heme-compound complex up to 100 uM at pH 5.8 by Job's plot analysis
In short: (§3)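 Hemin stock was 10 mM in 0.1 M NaOH, sonicated 30 min, then diluted in 20 mM phosphate buffer pH 5.8 to give µ-oxodimeric heme. Compound from 2 mM DMSO stock was titrated in (0-100 µM) and absorbance followed at 362 nm. Log K was obtained by titration, and stoichiometry by molar-fraction Job's plot.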

Plasmodium berghei [9] = assay: Antimalarial activity against Plasmodium berghei NK65 infected in Swiss albino mouse assessed as reduction in parasitemia at 50 mg/kg, po administered 4 hrs post infection for 4 days measured on day 4 post infection by giemsa staining based microscopic method; assay type: functional; parameters: scale not given: the % may be the effect or the level left
In short: (§4)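 Peters 4-day suppressive test: female Swiss albino mice (20-25 g), groups of five, infected ip with about 10-15% P. berghei NK65-parasitized erythrocytes from a donor mouse. Oral dosing began 4 h later and was given on days 0-3. Vehicle-only group served as negative control. On day 4, tail-vein smears were methanol-fixed, Giemsa-stained and read at 1000×. % suppression was calculated against the negative control.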

Plasmodium berghei [10] = assay: Antimalarial activity against Plasmodium berghei NK65 infected in Swiss albino mouse assessed as mean survival days at 25 mg/kg, po administered 4 hrs post infection for 4 days measured up to 30 days (reference value: 7.2 days); assay type: functional
Plasmodium berghei [11] = assay: Antimalarial activity against Plasmodium berghei NK65 infected in Swiss albino mouse assessed as reduction in parasitemia at 25 mg/kg, po administered 4 hrs post infection for 4 days measured on day 4 post infection by giemsa staining based microscopic method; assay type: functional; parameters: scale not given: the % may be the effect or the level left; in short: as §4
mu-oxodimeric heme [12] = assay: Binding affinity to mu-oxodimeric heme (unknown origin) assessed as association constant at pH 5.8 by UV-titration method; in short: as §3
Heme [13] = assay: Binding affinity to monomeric heme assessed as 1:1 stoichiometry for heme-compound complex up to 100 uM at pH 5.6 by Job's plot analysis
In short: (§5)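 Monomeric hemin was prepared in 40% DMSO with 0.02 M HEPES (pH 7.4) or 0.02 M MES (pH 5.6). Absorbance was monitored at 402 nm. Complex stoichiometry was determined by a molar-fraction Job's plot.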

Heme [14] = assay: Binding affinity to monomeric heme assessed as 1:1 stoichiometry for heme-compound complex up to 100 uM at pH 7.4 by Job's plot analysis; in short: as §5
Plasmodium berghei [15] = assay: Antimalarial activity against Plasmodium berghei NK65 infected in Swiss albino mouse assessed as mean survival days at 50 mg/kg, po administered 4 hrs post infection for 4 days measured up to 30 days (Rvb= 7.2 days); assay type: functional
Rattus norvegicus = assay: Acute toxicity in Wistar rat assessed as inflammatory cells infiltration in periportal area of liver at <300 mg/kg, po measured after 14 days; assay type: organism-based; conditions: in vivo, 336 h
Plasmodium berghei [16] = assay: Antimalarial activity against Plasmodium berghei NK65 infected in Swiss albino mouse assessed as mean survival days at 5 mg/kg, po administered 4 hrs post infection for 4 days measured up to 30 days (reference value: 7.2 days); assay type: functional
Plasmodium berghei [17] = assay: Antimalarial activity against Plasmodium berghei NK65 infected in Swiss albino mouse assessed as reduction in parasitemia at 5 mg/kg, po administered 4 hrs post infection for 4 days measured on day 4 post infection by giemsa staining based microscopic method; assay type: functional; parameters: scale not given: the % may be the effect or the level left; in short: as §4

Compound	IC50 (Plasmodium falciparum [1]) [µg/mL]	IC50 (Plasmodium falciparum [2]) [µg/mL]	Ratio IC50 [3]	selectivity ratio [4]	selectivity ratio [5]	further results
NS(=O)(=O)c1ccc(N2N=C(c3ccc(OCC4=NCCO4)cc3)CC2c2ccc(F)cc2)cc1 (configuration not stated)	1.77 (≈ 3.59 µM)	0.419 (≈ 0.847 µM)	4.23	4.6	19.8	–
COc1cccc(C2CC(c3ccc(OCC4=NCCO4)cc3)=NN2c2ccc(S(N)(=O)=O)cc2)c1 (configuration not stated)	0.936 (≈ 1.85 µM)	0.413 (≈ 0.815 µM)	2.27	8.1	18.4	–
Cc1ccc(/C=C/C(=O)c2ccc(OCC3=NCCO3)cc2)cc1	–	2.68 (≈ 8.34 µM)	–	–	–	–
O=C(/C=C/c1ccc([N+](=O)[O-])cc1)c1ccc(OCC2=NCCO2)cc1	–	0.723 (≈ 2.05 µM)	–	–	–	–
Cc1ccc(C2CC(c3ccc(OCC4=NCCO4)cc3)=NN2c2ccccc2)cc1 (configuration not stated)	–	1.01 (≈ 2.45 µM)	–	–	–	–
NS(=O)(=O)c1ccc(N2N=C(c3ccc(OCC4=NCCO4)cc3)CC2c2ccc3c(c2)OCCO3)cc1 (configuration not stated)	–	2.15 (≈ 4.03 µM)	–	–	–	–
O=C(/C=C/c1cccc([N+](=O)[O-])c1)c1ccc(OCC2=NCCO2)cc1	–	1.57 (≈ 4.46 µM)	–	–	–	–
c1ccc2c(C3CC(c4ccc(OCC5=NCCO5)cc4)=NN3)c[nH]c2c1 (configuration not stated)	–	0.657 (≈ 1.82 µM)	–	–	–	–
O=C(/C=C/c1ccc(F)cc1)c1ccc(OCC2=NCCO2)cc1	–	0.813 (≈ 2.5 µM)	–	–	–	–
NS(=O)(=O)c1ccc(N2N=C(c3ccc(OCC4=NCCO4)cc3)CC2c2cccc([N+](=O)[O-])c2)cc1 (configuration not stated)	–	1.02 (≈ 1.96 µM)	–	–	–	–
O=C(/C=C/c1cccc(Cl)c1)c1ccc(OCC2=NCCO2)cc1	–	0.577 (≈ 1.69 µM)	–	–	–	–
COc1ccc(/C=C/C(=O)c2ccc(OCC3=NCCO3)cc2)cc1	–	1.57 (≈ 4.66 µM)	–	–	–	–
COc1ccc(C2CC(c3ccc(OCC4=NCCO4)cc3)=NN2c2ccccc2)cc1 (configuration not stated)	1.57 (≈ 3.67 µM)	0.545 (≈ 1.27 µM)	2.88	10.5	30.4	–
O=C(/C=C/c1cccc(O)c1)c1ccc(OCC2=NCCO2)cc1	1.57 (≈ 4.86 µM)	0.515 (≈ 1.59 µM)	3.05	7.7	23.6	–
COc1cccc(/C=C/C(=O)c2ccc(OCC3=NCCO3)cc2)c1	–	1.82 (≈ 5.4 µM)	–	–	–	–
O=C(/C=C/c1ccc(Cl)cc1)c1ccc(OCC2=NCCO2)cc1	1.82 (≈ 5.33 µM)	0.557 (≈ 1.63 µM)	3.27	7.8	25.5	–

Compound	IC50 (Plasmodium falciparum [1]) [µg/mL]	IC50 (Plasmodium falciparum [2]) [µg/mL]	Ratio IC50 [3]	selectivity ratio [4]	selectivity ratio [5]	further results
COc1ccc(C2CC(c3ccc(OCC4=NCCO4)cc3)=NN2c2ccc(S(N)(=O)=O)cc2)cc1 (configuration not stated)	0.737 (≈ 1.45 µM)	0.322 (≈ 0.636 µM)	2.29	5.5	12.5	log K (Heme [6]): 4.98; log K (Heme [7]): 5.87; Activity (mu-oxodimeric heme [8]): Active; Activity (Plasmodium berghei [9]): 79.33%; MSD (Plasmodium berghei [10]): 11.4 days; Activity (Plasmodium berghei [11]): 63.89%; log K (mu-oxodimeric heme [12]): 4.34; Activity (Heme [13]): Active; Activity (Heme [14]): Active; MSD (Plasmodium berghei [15]): 15.6 days; Activity (Rattus norvegicus): Non-Toxic
NS(=O)(=O)c1ccc(N2N=C(c3ccc(OCC4=NCCO4)cc3)CC2c2cccc(Cl)c2)cc1 (configuration not stated)	2.15 (≈ 4.22 µM)	0.552 (≈ 1.08 µM)	3.9	8.7	34.2	–
c1ccc(N2N=C(c3ccc(OCC4=NCCO4)cc3)CC2c2c[nH]c3ccccc23)cc1 (configuration not stated)	4.23 (≈ 9.7 µM)	0.459 (≈ 1.05 µM)	9.22	2.3	21.3	–
CCN(CC)CCCC(C)Nc1ccnc2cc(Cl)ccc12 (configuration not stated) [CHLOROQUINE]	–	–	–	–	–	MSD (Plasmodium berghei [16]): 30 days; Activity (Plasmodium berghei [17]): 97.1%
NS(=O)(=O)c1ccc(N2N=C(c3ccc(OCC4=NCCO4)cc3)CC2c2ccc([N+](=O)[O-])cc2)cc1 (configuration not stated)	–	0.627 (≈ 1.2 µM)	–	–	–	–
O=C(/C=C/c1ccc2c(c1)OCCO2)c1ccc(OCC2=NCCO2)cc1	–	4.23 (≈ 11.6 µM)	–	–	–	–
Fc1ccc(C2CC(c3ccc(OCC4=NCCO4)cc3)=NN2c2ccccc2)cc1 (configuration not stated)	–	0.645 (≈ 1.55 µM)	–	–	–	–
O=C(/C=C/c1ccc(O)cc1)c1ccc(OCC2=NCCO2)cc1	–	2.44 (≈ 7.54 µM)	–	–	–	–
CC(=O)N1N=C(c2ccc(OCC3=NCCO3)cc2)CC1c1ccc(Cl)cc1 (configuration not stated)	1.57 (≈ 3.95 µM)	0.513 (≈ 1.29 µM)	3.06	9.6	29.5	–
COc1ccc(C2CC(c3ccc(OCC4=NCCO4)cc3)=NN2)cc1 (configuration not stated)	–	1.03 (≈ 2.94 µM)	–	–	–	–
NS(=O)(=O)c1ccc(N2N=C(c3ccc(OCC4=NCCO4)cc3)CC2c2ccc(Cl)cc2)cc1 (configuration not stated)	1.82 (≈ 3.57 µM)	0.471 (≈ 0.922 µM)	3.87	5.7	22.2	–
CC(=O)c1ccc(OCC2=NCCO2)cc1	–	0.737 (≈ 3.36 µM)	–	–	–	–
Clc1ccc(C2CC(c3ccc(OCC4=NCCO4)cc3)=NN2c2ccccc2)cc1 (configuration not stated)	1.57 (≈ 3.64 µM)	0.477 (≈ 1.1 µM)	3.29	7.1	23.3	–
O=C(/C=C/c1c[nH]c2ccccc12)c1ccc(OCC2=NCCO2)cc1	–	0.936 (≈ 2.7 µM)	–	–	–	–
O=C(/C=C/c1ccccc1)c1ccc(OCC2=NCCO2)cc1	–	1.77 (≈ 5.77 µM)	–	–	–	–
